Data as given in ChEMBL document CHEMBL5370680, “Design and Biological Evaluation of Piperazine-Bearing Nitrobenzamide Hypoxia/GDEPT Prodrugs: The Discovery of CP-506” (ACS Med Chem Lett, 2023).

Tests used:
[1] = Selectivity ratio of IC50 for antiproliferative activity against wild type human NCI-H1299 cells to IC50 for antiproliferative activity against human NCI-H1299 cells expressing NfsA of Escherichia coli; type: functional; conditions: time 4 hrs
Outline: (§1)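 Ratio of mean IC50 in non-transfected wild-type cells to mean IC50 in the AKR1C3- or NfsA_Ec-transfected line. IC50 is from a 4 h prodrug exposure and 5 days' regrowth.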

HCT-116 [2] = test: Antiproliferative activity against human HCT-116 cells assessed as inhibition of cell growth incubated for 4 hrs under anoxic condition and measured after 5 days regrowth under aerobic condition; type: functional, cell-based
Outline: (§2)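 Low-density monolayer antiproliferative assay. Cells exposed to prodrug for 4 h under aerobic or anoxic conditions, then regrown aerobically for 5 days. IC50 is the concentration giving 50% growth inhibition versus untreated controls. Mean values reported, CV <20%.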

HCT-116 [3] = test: Antiproliferative activity against human HCT-116 cells expressing NfsA of Escherichia coli assessed as cell growth inhibition measured after 4 hrs; type: functional; conditions: HCT-116, 4 h
Outline: (§3)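 Monolayer antiproliferative assay using wild-type cells and isogenic lines transfected with AKR1C3 or E. coli NfsA. Cells exposed to prodrug for 4 h, then regrown for 5 days. IC50 is 50% growth inhibition versus untreated controls. Mean values reported, CV <20%.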

[4] = Selectivity ratio of IC50 for antiproliferative activity against human HCT-116 cells overexpressing cytochrome P450 oxidoreductase assessed as inhibition of cell growth under aerobic condition to IC50 for antiproliferative activity against human HCT-116 cells overexpressing cytochrome P450 oxidoreductase assessed as inhibition of cell growth under anoxic condition; type: functional
Outline: (§4)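 Hypoxic cytotoxicity ratio is aerobic IC50 divided by anoxic IC50. Each IC50 comes from a 4 h drug exposure under aerobic or anoxic conditions, followed by 5 days' aerobic regrowth, relative to untreated controls.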

HCT-116 [5] = test: Antiproliferative activity against human HCT-116 cells in three-dimensional cell culture multicellular layer expressing AKR1C3 assessed as fold change in plating efficiency at 10 uM; type: functional
Outline: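 100% AKR1C3-expressing HCT116 MCLs, against wild-type HCT116 MCLs, exposed to 10 μM prodrug. Clonogenic plating efficiency measured. Fold change is the plating-efficiency ratio between wild-type and transfected MCLs. ≥3 independent experiments.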

NCI-H1299 [6] = test: Antiproliferative activity against human NCI-H1299 cells expressing NfsA of Escherichia coli assessed as cell growth inhibition measured after 4 hrs; type: functional; conditions: NCI-H1299, 4 h; outline: as §3
SiHa [7] = test: Antiproliferative activity against human SiHa cells assessed as inhibition of cell growth incubated for 4 hrs under anoxic condition and measured after 5 days regrowth under aerobic condition; type: functional, cell-based; outline: as §2
NCI-H1299 [8] = test: Antiproliferative activity against human NCI-H1299 cells expressing AKR1C3 assessed as cell growth inhibition measured after 4 hrs; type: functional, cell-based; conditions: NCI-H1299, 4 h; outline: as §3
HCT-116 [9] = test: Antiproliferative activity against human HCT-116 cells overexpressing cytochrome P450 oxidoreductase assessed as inhibition of cell growth incubated for 4 hrs under anoxic condition and measured after 5 days regrowth under aerobic condition; type: functional, cell-based; outline: as §2
[10] = Selectivity ratio of IC50 for antiproliferative activity against human HCT-116 cells assessed as inhibition of cell growth under aerobic condition to IC50 for antiproliferative activity against human HCT-116 cells assessed as inhibition of cell growth under anoxic condition; type: functional; outline: as §4
HCT-116 [11] = test: Antiproliferative activity against human HCT-116 cells overexpressing cytochrome P450 oxidoreductase assessed as inhibition of cell growth incubated for 4 hrs under aerobic condition and measured after 5 days regrowth under aerobic condition; type: functional, cell-based; outline: as §2
HCT-116 [12] = test: Antiproliferative activity against human HCT-116 cells expressing AKR1C3 assessed as cell growth inhibition measured after 4 hrs; type: functional, cell-based; conditions: HCT-116, 4 h; outline: as §3
[13] = Selectivity ratio of IC50 for antiproliferative activity against human SiHa cells assessed as inhibition of cell growth under aerobic condition to IC50 for antiproliferative activity against human SiHa cells assessed as inhibition of cell growth under anoxic condition; type: functional; outline: as §4
[14] = Selectivity ratio of IC50 for antiproliferative activity against wild type human HCT-116 cells to IC50 for antiproliferative activity against human HCT-116 cells expressing AKR1C3; type: functional; conditions: time 4 hrs; outline: as §1
HCT-116 [15] = test: Antiproliferative activity against human HCT-116 cells assessed as inhibition of cell growth incubated for 4 hrs under aerobic condition and measured after 5 days regrowth under aerobic condition; type: functional, cell-based; outline: as §2
HCT-116 [16] = test: Antiproliferative activity against wild type human HCT-116 cells assessed as cell growth inhibition measured after 4 hrs; type: functional, cell-based; conditions: HCT-116, 4 h; outline: as §3
SiHa [17] = test: Antiproliferative activity against human SiHa cells assessed as inhibition of cell growth incubated for 4 hrs under aerobic condition and measured after 5 days regrowth under aerobic condition; type: functional, cell-based; outline: as §2
[18] = Selectivity ratio of IC50 for antiproliferative activity against wild type human HCT-116 cells to IC50 for antiproliferative activity against human HCT-116 cells expressing NfsA of Escherichia coli; type: functional; conditions: time 4 hrs; outline: as §1
[19] = Selectivity ratio of IC50 for antiproliferative activity against wild type human NCI-H1299 cells to IC50 for antiproliferative activity against human NCI-H1299 cells expressing AKR1C3; type: functional; conditions: time 4 hrs; outline: as §1
HCT-116 [20] = test: Antiproliferative activity against human HCT-116 cells in three-dimensional cell culture multicellular layer expressing NfsA of Escherichia coli assessed as fold change in plating efficiency at 10 uM; type: functional
Outline: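 Mixed MCLs of wild-type HCT116 with 3% NfsA_Ec-expressing cells, against 100% wild-type MCLs, exposed to 10 μM prodrug. Clonogenic plating efficiency measured. Fold change is the plating-efficiency ratio between wild-type and transfected MCLs. ≥3 independent experiments.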

NCI-H1299 [21] = test: Antiproliferative activity against wild type human NCI-H1299 cells assessed as cell growth inhibition measured after 4 hrs; type: functional, cell-based; conditions: NCI-H1299, 4 h; outline: as §3
[22] = Octanol/water partition coefficient, log D of the compound at pH 7.4; type: physicochemical
Outline: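 Octanol–water partition coefficient by shake-flask method at pH 7.4.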

HCT-116 [23] = test: Antiproliferative activity against human HCT-116 cells in three-dimensional cell culture multicellular layers assessed as log cell killing under anoxic condition at 100 uM; type: functional
Outline: (§5)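 HCT116 three-dimensional multicellular layers exposed to 100 μM prodrug under aerobic or anoxic conditions. Clonogenic survivors per MCL counted. Log cell kill = log CS(control) − log CS(treated). Mean of ≥3 independent experiments.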

HCT-116 [24] = test: Antiproliferative activity against human HCT-116 cells in three-dimensional cell culture multicellular layers assessed as log cell killing under aerobic condition at 100 uM; type: functional; outline: as §5
[25] = Metabolic stability in mouse liver microsome assessed as half life in presence of NADPH by LC-MS/MS analysis; type: ADME; conditions: liver microsomes
Outline: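 Male mouse hepatic microsomes incubated with prodrug for 30 min, with or without NADPH cofactor. Percentage of parent compound remaining tracked from triplicate incubations. Half-life estimated from this loss.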

SMILES | Ratio IC50 [1] | IC50 (HCT-116 [2]) [µM] | IC50 (HCT-116 [3]) [nM] | Ratio IC50 [4] | fold change (FC) (HCT-116 [5]) | IC50 (NCI-H1299 [6]) [nM] | IC50 (SiHa [7]) [µM] | IC50 (NCI-H1299 [8]) [µM] | IC50 (HCT-116 [9]) [nM] | IC50 (HCT-116 [11]) [µM] | IC50 (HCT-116 [12]) [µM] | Ratio IC50 [13] | Ratio IC50 [14] | IC50 (HCT-116 [16]) [µM] | IC50 (SiHa [17]) [µM] | Ratio IC50 [18] | Ratio IC50 [19] | fold change (FC) (HCT-116 [20]) | IC50 (NCI-H1299 [21]) [µM] | logD [22] | other results
CS(=O)(=O)OCCN(CCBr)c1c(C(=O)NCCO)cc([N+](=O)[O-])cc1[N+](=O)[O-] | 2375 | 2.5 | 16 | 293 | 100500 | 48 | 2.7 | 7.4 | 140 | 41 | 1.1 | 7 | 60 | 66 | 19 | 4125 | 15 | 29 | 114 | 1 | Ratio IC50 [10]: 15; IC50 (HCT-116 [15]): 38 µM
CCS(=O)(=O)c1cc([N+](=O)[O-])c(C(=O)N2CCN(C(C)C)CC2)cc1N(CCBr)CCBr | 73 |  | 496 |  | 0.9 | 685 |  | 67 |  |  | 70 |  | 0.9 | 65 |  | 131 | 0.7 | 351 | 49 | 2.5 | 
CCN1CCN(C(=O)c2cc(N(CCBr)CCOS(C)(=O)=O)c(S(=O)(=O)CC)cc2[N+](=O)[O-])CC1 |  | 18 |  | 44 |  |  | 15 |  | 2800 | 122 |  | >20 |  |  | > 300 |  |  |  |  | 1 | LCK (HCT-116 [23]): 0.016; LCK (HCT-116 [24]): 2.3
CN1CCN(C(=O)c2cc(N(CCBr)CCOS(C)(=O)=O)c(S(C)(=O)=O)cc2[N+](=O)[O-])CC1 |  | 23 |  | 87 |  |  | 47 |  | 1600 | 139 |  | 12 |  |  | 561 |  |  |  |  | 0.3 | Ratio IC50 [10]: 16; LCK (HCT-116 [23]): 0.016; IC50 (HCT-116 [15]): 368 µM; LCK (HCT-116 [24]): 2.3
CN1CCN(C(=O)c2cc(N(CCBr)CCBr)c(S(C)(=O)=O)cc2[N+](=O)[O-])CC1 | 636 | 24 | 89 | 93 | 1.1 | 154 | 16 | 102 | 880 | 82 | 70 | 15 | 1.5 | 102 | 241 | 1146 | 1 | 1531 | 98 | 1.4 | Ratio IC50 [10]: 6.6; LCK (HCT-116 [23]): 0.016; IC50 (HCT-116 [15]): 160 µM; LCK (HCT-116 [24]): 2.3
CC(C)N1CCN(C(=O)c2cc(N(CCBr)CCBr)c(S(C)(=O)=O)cc2[N+](=O)[O-])CC1 | 206 |  | 132 |  | 0.9 | 287 |  | 69 |  |  | 53 |  | 1.2 | 61 |  | 462 | 0.9 | 1943 | 59 | 1.9 | 
CCS(=O)(=O)c1cc([N+](=O)[O-])c(C(=O)N2CCN(C)CC2)cc1N(CCBr)CCBr | 156 |  | 231 |  | 1.1 | 546 |  | 58 |  |  | 73 |  | 1.1 | 83 |  | 359 | 1.5 | 709 | 85 | 2.2 | 
CCN1CCN(C(=O)c2cc(N(CCBr)CCOS(C)(=O)=O)c(S(C)(=O)=O)cc2[N+](=O)[O-])CC1 [CP-506] |  | 14 |  | 93 |  |  | 22 |  | 1200 | 112 |  | 21 |  |  | 459 |  |  |  |  | 0.6 | Ratio IC50 [10]: 21; LCK (HCT-116 [23]): 0.016; IC50 (HCT-116 [15]): 288 µM; half-life [25]: 41.2 min; LCK (HCT-116 [24]): 2.3
